Laboratory results reported in article PMC4243878 (British Journal of Clinical Pharmacology, 2014).
“And” between values parts separate entries of the source, which are not always exact repeats. Equal values may be shown once. Read-outs that look alike come from different tables or passages of the source. One block for each compound: values may come before it.

Columns and labels:
[1] = cited from earlier work
[2] = type: in vivo, human; settings: Cohort 1, boceprevir 800 mg every 8 h + dolutegravir 50 mg once daily (n = 15); geometric mean (%CVb)
Procedure, shortened: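 Cohort 1 took 800 mg oral boceprevir three times daily with 50 mg dolutegravir daily for 10 days, with moderate-fat meals. Plasma was acidified with phosphoric acid, and the stereoisomers were extracted by solid-phase extraction. Analysis was LC-MS/MS with heated nebulizer, positive ion mode, calibrated 0.0052–5.2 and 0.0048–4.8 μg ml−1. Parameters came from noncompartmental steady-state analysis, reported as geometric means (%CVb) and median Tmax, and were compared with label values without statistics.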

[3] = type: in vivo, human; settings: for Cmin / AUC / Cmax / concentration at 24 h / half-life: geometric mean (95% CI); for AUC / Cmax / concentration at 24 h / half-life: both, human, plasma, oral; for AUC: AUC0–τ; for concentration at 24 h: Cτ
Procedure, shortened: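 Healthy adults took 50 mg oral dolutegravir once daily with a morning moderate-fat meal, alone for 5 days. They then continued for 10 days with boceprevir 800 mg or telaprevir 750 mg three times daily, with no washout. Plasma was assayed by validated LC-MS/MS. Noncompartmental parameters used actual sampling times, with Cτ taken at 24 h postdose. Log-transformed AUC0–τ, Cmax and Cτ were analysed by mixed-model ANOVA (subject random, treatment fixed). Results were given as GLS mean ratios with 95% CI versus dolutegravir alone.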

[4] = previous dolutegravir clinical studies; cited from earlier work
[5] = Safety: adverse events in healthy adult subjects; type: in vivo, human; settings: dolutegravir n = 32, combinations n = 16 each
Procedure, shortened: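 Healthy adults aged 18–65 were randomised into two cohorts of 16. Period 1: 50 mg dolutegravir once daily for 5 days. Period 2, with no washout: Cohort 1 added boceprevir 800 mg three times daily, Cohort 2 added telaprevir 750 mg three times daily, both for 10 days. Doses were given with moderate-fat meals (30% fat, 600 calories). Adverse events were recorded and graded for intensity and drug relatedness.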

[6] = type: in vivo, human; settings: Cohort 2, telaprevir 750 mg every 8 h + dolutegravir 50 mg once daily (n = 15)
Procedure, shortened: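 Cohort 2 took 750 mg oral telaprevir three times daily with 50 mg dolutegravir daily for 10 days, with moderate-fat meals. Plasma was acidified with phosphoric acid, and (S)-telaprevir was extracted by supported liquid extraction. Analysis was LC-MS/MS with TurboIonSpray, positive ion mode, calibrated 0.1–20 μg ml−1. Steady-state parameters came from noncompartmental analysis and were compared with label data without formal statistics.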

[7] = cited from earlier work; remark: listed apart in the source
[8] = Boceprevir alone, historical, ref Boceprevir package insert, 2013
[9] = Cohort 1, dolutegravir 50 mg once daily + boceprevir 800 mg every 8 h, Period 2 (n = 13)
[10] = Cohort 1, dolutegravir + boceprevir vs. dolutegravir
[11] = Cohort 2, dolutegravir 50 mg once daily + telaprevir 750 mg every 8 h, Period 2 (n = 15)
[12] = Cohort 2, dolutegravir + telaprevir vs. dolutegravir
[13] = 50 mg, Cohort 1, dolutegravir 50 mg once daily alone, Period 1 (n = 16)
[14] = 50 mg, Cohort 2, dolutegravir 50 mg once daily alone, Period 1 (n = 16)
[15] = coadministration with telaprevir vs dolutegravir alone
[16] = Telaprevir alone, historical, ref Telaprevir package insert, 2013

Cmin [2]: 0.07 (23) μg ml^−1 | Cτ [2]: 0.08 (35) μg ml^−1
SMILES: CC(C)(C)NC(=O)N[C@H](C(=O)N1C[C@H]2[C@@H]([C@H]1C(=O)NC(CC1CCC1)C(=O)C(N)=O)C2(C)C)C(C)(C)C (stereo partly shown) [Boceprevir, boceprevir]
AUC0–τ [1, 8]: 5408 ng·h/mL | Cmax [1, 8]: 1723 ng/mL | Cmin [1, 8]: 80 ng/mL | half-life [1]: 3 to 4 h

Cmin [3, 9]: 1.36 (1.10, 1.68) μg ml^−1 | Cmin ([3]; Cohort 1, dolutegravir 50 mg once daily alone, Period 1 (n = 16)): 1.00 (0.79, 1.25) μg ml^−1 | AUC0–τ GLS mean ratio (95% CI) [3, 10]: 1.07 (0.924, 1.234) | Cmax GLS mean ratio (95% CI) [3, 10]: 1.05 (0.941, 1.176) | Cmin GLS mean ratio (95% CI) [3, 10]: 1.36 (1.106, 1.684) | Cτ GLS mean ratio (95% CI) [3, 10]: 1.08 (0.878, 1.329) | t1/2 GLS mean ratio (95% CI) [3, 10]: 1.05 (0.940, 1.166) | Cmin [3, 11]: 2.03 (1.73, 2.38) μg ml^−1 | Cmin ([3]; Cohort 2, dolutegravir 50 mg once daily alone, Period 1 (n = 16)): 1.18 (0.96, 1.46) μg ml^−1 | AUC0–τ GLS mean ratio (95% CI) [3, 12]: 1.25 (1.183, 1.327) | Cmax GLS mean ratio (95% CI) [3, 12]: 1.19 (1.096, 1.282) | Cmin GLS mean ratio (95% CI) [3, 12]: 1.76 (1.570, 1.963) | Cτ GLS mean ratio (95% CI) [3, 12]: 1.37 (1.274, 1.468) | t1/2 GLS mean ratio (95% CI) [3, 12]: 1.18 (1.061, 1.305) | AUC [3, 13]: 61500 ng·h/mL | AUC [3, 14]: 68900 ng·h/mL | Cmax [3, 13]: 4620 ng/mL | Cmax [3, 14]: 4990 ng/mL | concentration at 24 h [3, 13]: 1310 ng/mL | concentration at 24 h [3, 14]: 1590 ng/mL | half-life ([3]; 50 mg, t1/2, Cohort 1, dolutegravir 50 mg once daily alone, Period 1 (n = 16)): 13.2 h | half-life ([3]; 50 mg, t1/2, Cohort 2, dolutegravir 50 mg once daily alone, Period 1 (n = 16)): 14.5 h | AUC [3, 9]: 65300 ng·h/mL | AUC [3, 11]: 84200 ng·h/mL | Cmax [3, 9]: 4820 ng/mL | Cmax [3, 11]: 5810 ng/mL | concentration at 24 h [3, 9]: 1400 ng/mL | concentration at 24 h [3, 11]: 2090 ng/mL | half-life ([3]; t1/2, Cohort 1, dolutegravir 50 mg once daily + boceprevir 800 mg every 8 h, Period 2 (n = 13)): 13.8 h | half-life ([3]; t1/2, Cohort 2, dolutegravir 50 mg once daily + telaprevir 750 mg every 8 h, Period 2 (n = 14)): 16.7 h | change (increase) in dolutegravir Cτ ([3]; coadministration with boceprevir vs dolutegravir alone): 8% and < 10% | increase in dolutegravir AUC0–τ [3, 15]: 25% | increase in dolutegravir Cmax [3, 15]: 19% | increase in dolutegravir Cτ [3, 15]: 37% | change in dolutegravir exposure ([3]; with boceprevir): 7% | change in dolutegravir exposure ([3]; with telaprevir): 25%
SMILES: C[C@@H]1CCO[C@H]2Cn3cc(C(=O)NCc4ccc(F)cc4F)c(=O)c(O)c3C(=O)N12 [Dolutegravir]
Elevated alanine aminotransferase, frequency [4]: <1–2 % of subjects | All adverse events: Abdominal pain [5]: 0 n (%) | All adverse events: Anal haemorrhage [5]: 0 n (%) | All adverse events: Anorectal discomfort [5]: 0 n (%) | All adverse events: Any adverse event [5]: 4 (13) n (%) | All adverse events: Dysgeusia [5]: 0 n (%) | All adverse events: Haemorrhoids [5]: 0 n (%) | All adverse events: Headache [5]: 2 (6) n (%) | All adverse events: Maculopapular rash [5]: 1 (3) n (%) | Drug-related adverse events: Abdominal pain [5]: 0 n (%) | Drug-related adverse events: Any adverse event [5]: 2 (6) n (%) | Drug-related adverse events: Dysgeusia [5]: 0 n (%) | Drug-related adverse events: Headache [5]: 1 (3) n (%) | Drug-related adverse events: Maculopapular rash [5]: 1 (3) n (%) | Subjects withdrawn because of AEs [5]: 0 n (%)

Cmin ([6]; geometric mean (%CVb)): 1.72 (25) μg ml^−1 | Cτ ([6]; geometric mean (%CVb)): 1.75 (26) μg ml^−1 | Tmax ([6]; median (range)): 3.00 (2.0, 4.0) h
SMILES: CCC[C@H](NC(=O)[C@@H]1[C@H]2CCC[C@H]2CN1C(=O)[C@@H](NC(=O)[C@@H](NC(=O)c1cnccn1)C1CCCCC1)C(C)(C)C)C(=O)C(=O)NC1CC1 [Telaprevir, telaprevir]
AUC0–τ [7, 16]: 22300 ng·h/mL | Cmax [7, 16]: 3510 ng/mL | Cmin [7, 16]: 2030 ng/mL | half-life [7]: 9 to 10 h
